Laboratory results taken from ChEMBL document CHEMBL2384986, “Re-evolution of the 2-phenylquinolines: ligand-based design, synthesis, and biological evaluation of a potent new class of Staphylococcus aureus NorA efflux pump inhibitors to combat antimicrobial resistance” (J Med Chem, 2013).
The source made the active and inactive calls. The calls are words filed in the database; no cut-off is given here.

Key:
[1] = target: T1, Quinolone resistance protein NorA (Staphylococcus aureus) (UniProt P0A0J7); experiment: Inhibition of NorA in Staphylococcus aureus 1199B harboring grlA A116E mutant assessed as inhibition of ethidium bromide efflux at 50 uM measured for 5 mins by fluorometric analysis relative to control
T1 sequence (whole entry): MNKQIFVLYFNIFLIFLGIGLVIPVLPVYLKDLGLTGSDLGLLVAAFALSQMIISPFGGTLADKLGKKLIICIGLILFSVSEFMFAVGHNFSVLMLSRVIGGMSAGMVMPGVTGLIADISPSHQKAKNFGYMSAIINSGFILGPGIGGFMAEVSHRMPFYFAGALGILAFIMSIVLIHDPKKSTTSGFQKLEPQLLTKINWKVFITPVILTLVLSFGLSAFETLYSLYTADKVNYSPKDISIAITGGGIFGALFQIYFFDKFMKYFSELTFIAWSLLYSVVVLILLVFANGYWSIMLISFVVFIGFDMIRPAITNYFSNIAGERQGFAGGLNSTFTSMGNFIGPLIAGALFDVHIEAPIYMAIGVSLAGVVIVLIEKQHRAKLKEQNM
Method in brief: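 EtBr loss from SA-1199B (norA overexpressing, GrlA A116E) measured fluorometrically with inhibitor at 50 μM, compared with no-inhibitor control. Read-out is mean total efflux over a 5 min time course, expressed as percent reduction in efflux. Usually run in duplicate.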

Staphylococcus aureus [2] = experiment: Antibacterial activity against Staphylococcus aureus 1199 harboring wild type norA assessed as growth inhibition by microdilution method
Staphylococcus aureus [3] = experiment: Antibacterial activity against wild type Staphylococcus aureus ATCC 25923 assessed as growth inhibition by microdilution method; type: functional
Method in brief: (§1)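 Broth microdilution MIC determination following CLSI guidelines. Strains: wild-type ATCC 25923 and SA-K1902 (norA−). Intrinsic activity was tested up to a top concentration of 100 μg/mL.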

Staphylococcus aureus [4] = experiment: Antibacterial activity against norA-deficient Staphylococcus aureus K1902 assessed as growth inhibition by microdilution method; type: functional; method in brief: as §1
Staphylococcus aureus [5] = experiment: Reduction of ethidium bromide MIC in mepA-deficient Staphylococcus aureus K2885 at 0.78 to 100 ug/mL; type: functional, organism-based
Method in brief: (§2)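 The strains are norA-deleted S. aureus carrying pALC2073-mepA (K2886) or the empty pALC2073 vector (K2885). Cloned genes are under a xyl/tetO promoter, induced by 0.05 μg/mL tetracycline, which was present in all experiments with these strains. EtBr MICs were determined by CLSI microdilution, with and without test compound.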

Staphylococcus aureus [6] = experiment: Reduction of ciprofloxacin MIC in norA-deficient Staphylococcus aureus K1902 at 0.78 to 100 ug/mL; type: functional, organism-based
Method in brief: (§3)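 Ciprofloxacin MIC determined by CLSI broth microdilution, alone and combined with scalar dilutions of freshly prepared test compound; checkerboard combination format. Strains: ATCC 25923 (wild type), SA-1199 (norA wt), SA-1199B (norA overexpressing, GrlA A116E), SA-K2378 (norA on multicopy pCU1) and SA-K1902 (norA-deleted).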

Staphylococcus aureus [7] = experiment: Inhibition of MepA in Staphylococcus aureus K2886 assessed as reduction of ethidium bromide MIC at 0.78 to 100 ug/mL; method in brief: as §2
[8] = target: T1, Quinolone resistance protein NorA (Staphylococcus aureus); experiment: Inhibition of NorA in Staphylococcus aureus ATCC 25923 assessed as reduction of ciprofloxacin MIC at 0.78 to 100 ug/mL; method in brief: as §3
Staphylococcus aureus [9] = experiment: Antibacterial activity against Staphylococcus aureus 1199B overexpressing NorA and grlA A116E mutant assessed as growth inhibition by microdilution method; type: functional
Method in brief: (§4)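 Broth microdilution MIC per CLSI guidelines for intrinsic antistaphylococcal activity; highest concentration tested 100 μg/mL. SA-1199 is the norA wild-type parent, SA-1199B overexpresses norA and carries GrlA A116E, and SA-K2378 overexpresses norA from multicopy plasmid pCU1 in the norA-deleted SA-K1902 background.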

[10] = target: T1, Quinolone resistance protein NorA (Staphylococcus aureus); experiment: Inhibition of wild type NorA in Staphylococcus aureus 1199 assessed as reduction of ciprofloxacin MIC at 0.78 to 100 ug/mL; method in brief: as §3
Staphylococcus aureus [11] = experiment: Antibacterial activity against Staphylococcus aureus K2378 overexpressing norA assessed as growth inhibition by microdilution method; type: functional; method in brief: as §4
[12] = target: Quinolone resistance protein NorA (Staphylococcus aureus, UniProt P0A0J7); experiment: Inhibition of NorA in Staphylococcus aureus 1199B harboring grlA A116E mutant assessed as inhibition of ethidium bromide efflux measured for 5 mins by fluorometric analysis
Method in brief: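 Fluorometric EtBr efflux assay in SA-1199B (norA overexpressing, GrlA A116E) over a 5 min time course, compared with no-inhibitor control. Increasing inhibitor concentrations were tested, and IC50 was read by inspection of the dose-response plots. Usually run in duplicate.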

[13] = target: T1, Quinolone resistance protein NorA (Staphylococcus aureus); experiment: Inhibition of NorA in Staphylococcus aureus K2378 assessed as reduction of ciprofloxacin MIC at 0.78 to 100 ug/mL relative to control; method in brief: as §3
Staphylococcus aureus [14] = experiment: Inhibition of MepA in Staphylococcus aureus K2886 assessed as reduction of ethidium bromide MIC at 1.56 ug/mL relative to control
Method in brief: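 Ethidium bromide MIC by CLSI microdilution, alone and combined with test compound. Strain SA-K2886 is norA-deleted and carries pALC2073-mepA, with mepA under a xyl/tetO promoter; 0.05 μg/mL tetracycline was included throughout to induce expression.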

[15] = target: T1, Quinolone resistance protein NorA (Staphylococcus aureus); experiment: Inhibition of NorA in Staphylococcus aureus 1199B harboring grlA A116E mutant assessed as reduction of ciprofloxacin MIC at 3.13 ug/mL relative to control; method in brief: as §3

CCCOc1ccc(-c2cc(OCCn3cccc3)c3ccccc3n2)cc1
inhibition [1]: 4.1%

CCCOc1ccc(-c2cc(OCCN3CCc4cc(OC)c(OC)cc4C3)c3ccccc3n2)cc1
inhibition [1]: 79.6%

CCCOc1ccc(-c2cc(OCCN3CCc4ccccc4C3)c3ccccc3n2)cc1
inhibition [1]: 67.9%

CCCOc1ccc(-c2cc(OCc3ccccn3)c3ccccc3n2)cc1
inhibition [1]: 19.6%

CCCOc1ccc(-c2cc(OCCN3CCSCC3)c3ccccc3n2)cc1
inhibition [1]: 57.7%

CCCOc1ccc(-c2cc(OCCN(C(C)C)C(C)C)c3ccccc3n2)cc1
MIC (Staphylococcus aureus [2]): > 100 µg/mL
MIC (Staphylococcus aureus [3]): > 100 µg/mL
MIC (Staphylococcus aureus [4]): 100 µg/mL
Activity (Staphylococcus aureus [5]): inactive
Activity (Staphylococcus aureus [6]): inactive
inhibition (Staphylococcus aureus [7]): Active
inhibition [8]: inactive
MIC (Staphylococcus aureus [9]): > 200 µM
inhibition [10]: inactive
inhibition [1]: 88.2%
MIC (Staphylococcus aureus [11]): > 100 µg/mL
IC50 [12]: 8.3 µM
fold change (FC) [13]: 4

O=C(O)c1cn(C2CC2)c2cc(N3CCNCC3)c(F)cc2c1=O [CIPROFLOXACIN]
MIC (Staphylococcus aureus [2]): 0.63 µg/mL
MIC (Staphylococcus aureus [3]): 0.31 µg/mL
MIC (Staphylococcus aureus [4]): 0.63 µg/mL
MIC (Staphylococcus aureus [11]): 2.5 µg/mL

CCCOc1ccc(-c2cc(OCCN3CCNCC3)c3ccccc3n2)cc1
MIC (Staphylococcus aureus [2]): > 100 µg/mL
MIC (Staphylococcus aureus [3]): > 100 µg/mL
MIC (Staphylococcus aureus [4]): 25 µg/mL
Activity (Staphylococcus aureus [5]): inactive
Activity (Staphylococcus aureus [6]): inactive
fold change (FC) (Staphylococcus aureus [14]): 16
inhibition (Staphylococcus aureus [7]): Active
inhibition [8]: inactive
MIC (Staphylococcus aureus [9]): > 200 µM
inhibition [10]: inactive
fold change (FC) [15]: 16
inhibition [1]: 93.4%
MIC (Staphylococcus aureus [11]): 50 µg/mL
IC50 [12]: 8.3 µM
fold change (FC) [13]: 4

CCCOc1ccc(-c2cc(OCCN(C)C)c3ccccc3n2)cc1
MIC (Staphylococcus aureus [9]): > 249 µM
inhibition [1]: 92%
IC50 [12]: 9.9 µM

CCCOc1ccc(-c2cc(OCCN3CCN(C)CC3)c3ccccc3n2)cc1
MIC (Staphylococcus aureus [9]): > 200 µM
inhibition [1]: 91%
IC50 [12]: 9.7 µM

CCCOc1ccc(-c2cc(OCCCN(C)C)c3ccccc3n2)cc1.Cl
MIC (Staphylococcus aureus [2]): > 100 µg/mL
MIC (Staphylococcus aureus [3]): > 100 µg/mL
MIC (Staphylococcus aureus [4]): 25 µg/mL
Activity (Staphylococcus aureus [5]): inactive
Activity (Staphylococcus aureus [6]): inactive
inhibition (Staphylococcus aureus [7]): Active
inhibition [8]: inactive
MIC (Staphylococcus aureus [9]): > 200 µM
inhibition [10]: inactive
inhibition [1]: 90.6%
MIC (Staphylococcus aureus [11]): 25 µg/mL
IC50 [12]: 3.9 µM
fold change (FC) [13]: 4

CCCCN(CCCC)CCOc1cc(-c2ccc(OCCC)cc2)nc2ccccc12
MIC (Staphylococcus aureus [9]): > 200 µM
inhibition [1]: 88.6%
IC50 [12]: 9.2 µM

CCCOc1ccc(-c2cc(OCCC(C)C)c3ccccc3n2)cc1
inhibition [1]: 33.2%

CCCOc1ccc(-c2cc(OCCN3CCCC3)c3ccccc3n2)cc1
MIC (Staphylococcus aureus [9]): > 200 µM
inhibition [1]: 94.2%
IC50 [12]: 9.3 µM

CCCOc1ccc(-c2cc(OCCN3CCOCC3)c3ccccc3n2)cc1
MIC (Staphylococcus aureus [9]): > 200 µM
inhibition [1]: 86.9%
IC50 [12]: 10.7 µM
